Laboratory results published in ChEMBL document CHEMBL1128311, “Probes for narcotic receptor-mediated phenomena. 20. Alteration of opioid receptor subtype selectivity of the 5-(3-hydroxyphenyl)morphans by application of the message-address concept: preparation of delta-opioid receptor ligands” (J Med Chem, 1995).
“And” between values parts separate entries of the source, which are not always exact repeats. Identical values can stand only once.

Key:
[1] = biological target: Opioid receptors; mu & delta (Rattus norvegicus) (UniProt P33533+P33535); test: Selectivity as the ratio of IC50 value against mu receptor to that of delta receptor.; assay type: protein assay
Sequence of Opioid receptors; mu & delta (Rattus norvegicus) (P33533 whole entry, looked up): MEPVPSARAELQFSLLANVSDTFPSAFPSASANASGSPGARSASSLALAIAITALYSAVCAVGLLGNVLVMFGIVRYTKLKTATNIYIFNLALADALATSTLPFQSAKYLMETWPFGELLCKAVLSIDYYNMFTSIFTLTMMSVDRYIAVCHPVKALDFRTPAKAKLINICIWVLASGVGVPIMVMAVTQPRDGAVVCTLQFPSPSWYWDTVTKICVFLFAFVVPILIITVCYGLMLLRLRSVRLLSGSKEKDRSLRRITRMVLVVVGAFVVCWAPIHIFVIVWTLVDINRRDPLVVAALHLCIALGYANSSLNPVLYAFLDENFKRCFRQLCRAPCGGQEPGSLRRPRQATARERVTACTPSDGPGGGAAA
Sequence of Opioid receptors; mu & delta (Rattus norvegicus) (P33535 whole entry, looked up): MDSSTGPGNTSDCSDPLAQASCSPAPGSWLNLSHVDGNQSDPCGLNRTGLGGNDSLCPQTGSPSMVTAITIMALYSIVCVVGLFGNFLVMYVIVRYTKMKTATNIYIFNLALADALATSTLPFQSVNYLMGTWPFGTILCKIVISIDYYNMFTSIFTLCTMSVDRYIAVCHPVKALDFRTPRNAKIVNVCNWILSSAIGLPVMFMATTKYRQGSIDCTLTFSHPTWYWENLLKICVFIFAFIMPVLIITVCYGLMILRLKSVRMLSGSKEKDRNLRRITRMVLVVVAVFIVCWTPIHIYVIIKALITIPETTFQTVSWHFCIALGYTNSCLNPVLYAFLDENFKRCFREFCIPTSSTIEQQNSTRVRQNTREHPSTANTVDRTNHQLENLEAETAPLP

[2] = biological target: Delta-type opioid receptor (Mus musculus) (UniProt P32300); test: (§1) Opioid activity against delta-receptor of isolated mouse vas deferens(MVD) at 30 uM
Sequence of Delta-type opioid receptor (Mus musculus) (P32300 whole entry): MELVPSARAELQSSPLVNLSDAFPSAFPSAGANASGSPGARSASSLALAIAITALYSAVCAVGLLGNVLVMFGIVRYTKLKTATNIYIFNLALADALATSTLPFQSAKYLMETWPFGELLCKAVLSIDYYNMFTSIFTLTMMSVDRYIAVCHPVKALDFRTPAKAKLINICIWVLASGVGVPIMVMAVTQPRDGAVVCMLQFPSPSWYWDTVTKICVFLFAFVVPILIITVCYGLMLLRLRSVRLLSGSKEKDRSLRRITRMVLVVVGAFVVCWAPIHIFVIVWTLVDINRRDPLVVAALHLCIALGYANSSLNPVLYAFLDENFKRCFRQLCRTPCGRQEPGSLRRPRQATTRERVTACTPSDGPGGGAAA
Procedure, shortened: (§2)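 Electrically stimulated contractions of male ICR mouse vas deferens (25-40 g mice) and male Hartley guinea pig ileum longitudinal muscle myenteric plexus strips (250-500 g animals). Tissues held in 37 °C oxygenated Krebs bicarbonate (Mg-free for MVD) at 1 g tension (0.5 g for MVD). Percent inhibition is the contraction height in the 1 min before agonist versus at maximal inhibition. IC50 from nonlinear least squares fit over 2-4 tissues.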

[3] = biological target: Delta-type opioid receptor (Mus musculus, UniProt P32300); test: as §1; procedure, shortened: as §2
Sequence of Delta-type opioid receptor (Mus musculus, UniProt P32300) (P32300 whole entry): as above

[4] = biological target: Mu-type opioid receptor (Rattus norvegicus, UniProt P33535); test: Inhibition of [3H]DAMGO radioligand binding to rat brain opioid receptor mu 1.
Sequence of Mu-type opioid receptor (Rattus norvegicus, UniProt P33535) (P33535 whole entry): as the sequence (P33535 whole entry, looked up) above
Procedure, shortened: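 Rat brain membranes labelled with [3H]DAMGO (1-3 nM). Incubation 4 h at 25 °C in 50 mM Tris-HCl pH 7.4 with protease inhibitor cocktail. Nonspecific binding with 20 μM levallorphan. 8-10 drug concentrations, run twice. Dilutions in 10 mM Tris-HCl pH 7.4 with 1 mg/mL BSA. IC50 from curve fitting.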

[5] = biological target: T1, Kappa-type opioid receptor (Cavia porcellus, UniProt P41144); test: Inhibition of [3H]U-69593 radioligand binding to Guinea pig opioid receptor kappa 1.
T1 sequence (P41144 whole entry): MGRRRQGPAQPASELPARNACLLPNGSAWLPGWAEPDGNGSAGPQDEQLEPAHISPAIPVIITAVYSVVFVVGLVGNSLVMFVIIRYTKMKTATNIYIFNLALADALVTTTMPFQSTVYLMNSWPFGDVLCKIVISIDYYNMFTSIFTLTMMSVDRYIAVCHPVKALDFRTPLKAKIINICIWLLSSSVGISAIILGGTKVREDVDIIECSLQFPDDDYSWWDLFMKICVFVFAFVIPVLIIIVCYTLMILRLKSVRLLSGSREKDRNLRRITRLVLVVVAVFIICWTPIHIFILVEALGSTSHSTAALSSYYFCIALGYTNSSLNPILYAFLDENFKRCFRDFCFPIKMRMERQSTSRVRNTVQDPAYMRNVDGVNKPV

[6] = biological target: Delta-type opioid receptor (Rattus norvegicus, UniProt P33533); test: Inhibition of [3H]DADLE radioligand binding to rat brain opioid receptor delta 1.
Sequence of Delta-type opioid receptor (Rattus norvegicus, UniProt P33533) (P33533 whole entry): as the sequence (P33533 whole entry, looked up) above

[7] = biological target: Mu-type opioid receptor (Cavia porcellus, UniProt P97266); test: The opioid activity against the mu-receptor in the isolated guinea pig ileum(GPI); assay type: tissue-based; procedure, shortened: as §2
Sequence of Mu-type opioid receptor (Cavia porcellus, UniProt P97266) (P97266 whole entry): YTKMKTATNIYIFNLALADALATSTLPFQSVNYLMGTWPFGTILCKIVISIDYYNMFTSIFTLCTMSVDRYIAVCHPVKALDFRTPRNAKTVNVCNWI

[8] = biological target: T1, Kappa-type opioid receptor; test: Inhibition of [3H]-U-69,593 radioligand binding to Guinea pig Opioid receptor kappa 1; not determined
Procedure, shortened: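 Guinea pig brain membranes depleted of μ and δ sites by pretreatment with irreversible ligands BIT and FIT, labelled with [3H]-U69,593 (1.2-2.3 nM). Incubation 4-6 h at 25 °C in 50 mM Tris-HCl pH 7.4 with protease inhibitor cocktail and 1 μg/mL captopril. Nonspecific binding with 1 μM U69,593. 8-10 drug concentrations, run twice. IC50 from curve fitting.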

| Compound | Selectivity [1] | inhibition [2] [%] | IC50 [3] | IC50 [4] | IC50 [5] [nM] | IC50 [6] [nM] | IC50 [7] | IC50 [8] [nM] |
| --- | --- | --- | --- | --- | --- | --- | --- | --- |
| Oc1cccc(C23CCN(CCc4ccccc4)C(Cc4[nH]c5ccccc5c42)C3)c1 (stereo not drawn) [listing 1 of 2 here] | 8.88 | – | – | – | – | – | – | – |
| CN1CCC2(c3cccc(O)c3)CCCC1C2 (stereo in doubt; (-)-1) [listing 1 of 2 here] | < 0.02 | 26 | – | – | – | – | – | – |
| CN1CCC2(c3cccc(O)c3)CCCC1C2 (single isomer, unassigned; (+)) [listing 1 of 2 here] | < 0.02 | – | – | – | – | – | – | – |
| CN1CCC2(c3cccc(O)c3)CCCC1C2 (single isomer, unassigned; (+)) [listing 2 of 2 here] | – | – | 557 nM | 21.4 nM | 910 | > 1000 | 169 nM | – |
| Oc1cccc(C23CCN(CC4CC4)C(Cc4[nH]c5ccccc5c42)C3)c1 (stereo not drawn) | 2.14 | – | – | 180 nM | 934 | 84.1 | – | – |
| CCCCCCN1CCC2(c3cccc(O)c3)CC1Cc1[nH]c3ccccc3c12 (stereo not drawn) | 2.08 | – | – | 70.6 nM | > 1000 | 34 | – | – |
| CN1CCC2(c3cccc(O)c3)CC1Cc1[nH]c3ccccc3c12 (single isomer, unassigned; (-)) [listing 1 of 2 here] | – | – | 393 nM | 14.2 nM | – | 5.6 | 2350 nM | – |
| CN1CCC2(c3cccc(O)c3)CC(=O)CC1C2 (stereo in doubt; 13) [listing 1 of 2 here] | 0.03 | – | – | – | – | – | – | – |
| Oc1cccc(C23CCN(CCc4ccccc4)C(Cc4[nH]c5ccccc5c42)C3)c1 (stereo not drawn) [listing 2 of 2 here] | – | – | – | 50.6 nM | > 1000 | 5.7 | – | – |
| CCCN1CCC2(c3cccc(O)c3)CC1Cc1[nH]c3ccccc3c12 (stereo not drawn) | 7.4 | – | – | 300 nM | > 1000 | 40.5 | – | – |
| CCN1CCC2(c3cccc(O)c3)CC1Cc1[nH]c3ccccc3c12 (stereo not drawn) | 5.4 | – | – | 1260 nM | > 1000 | 233 | – | – |
| Oc1cccc(C23CCN(CCc4ccccc4)C(Cc4[nH]c5ccccc5c42)C3)c1 (single isomer, unassigned; (+)) [listing 1 of 2 here] | < 0.09 | – | – | – | – | – | – | – |
| CN1CCC2(c3cccc(O)c3)CC1Cc1[nH]c3ccc4ccccc4c3c12 (stereo not drawn) | – | – | – | > 1000 nM | > 1000 | > 10000 | – | – |
| CCCCCCCN1CCC2(c3cccc(O)c3)CC1Cc1[nH]c3ccccc3c12 (stereo not drawn) | 1.43 | – | – | 66.6 nM | > 1000 | 46.7 | – | – |
| CN1CCC2(c3cccc(O)c3)Cc3nc4ccccc4cc3C1C2 (stereo not drawn) | – | – | – | – | 197 | – | – | – |
| Oc1cccc(C23CCNC(Cc4[nH]c5ccccc5c42)C3)c1 (stereo not drawn) | 5.14 | – | – | 357 nM | > 10000 | 69.5 | – | – |
| Oc1cccc(C23CCN(CCc4ccccc4)C(Cc4[nH]c5ccccc5c42)C3)c1 (single isomer, unassigned; (-)) [listing 1 of 2 here] | 4.03 | – | – | – | – | – | – | – |
| CN1CCC2(c3cccc(O)c3)CC(=O)CC1C2 (single isomer, unassigned; (-)) [listing 1 of 2 here] | – | – | – | 33.5 nM | 981 | 273 | – | – |
| CCCCN1CCC2(c3cccc(O)c3)CC1Cc1[nH]c3ccccc3c12 (stereo not drawn) | 4.02 | – | – | 72.4 nM | > 1000 | 18 | – | – |

| Compound | Selectivity [1] | inhibition [2] [%] | IC50 [3] | IC50 [4] | IC50 [5] [nM] | IC50 [6] [nM] | IC50 [7] | IC50 [8] [nM] |
| --- | --- | --- | --- | --- | --- | --- | --- | --- |
| CN1CCC2(c3cccc(O)c3)CC1Cc1[nH]c3ccccc3c12 (stereo not drawn) | – | – | 1390 nM and 347 nM | 21.4 nM and 29.8 nM | > 1000 | – | 1940 nM and 2070 nM | – |
| CN1CCC2(c3cccc(O)c3)CC1Cc1[nH]c3c(ccc4ccccc43)c12 (stereo not drawn) | 16.5 | – | – | 208 nM | > 1000 | 12.6 | – | – |
| CN1CCC2(c3cccc(O)c3)C/C(=N/Nc3ccccc3)CC1C2 (stereo not drawn) | 0.08 | – | – | 8.7 nM | 241 | 111 | – | – |
| CN1CCC2(c3cccc(O)c3)Cc3[nH]c4ccccc4c3C1C2 (stereo not drawn) | < 0.04 | – | – | 43.9 nM | 798 | > 1000 | – | – |
| CN1CCC2(c3cccc(O)c3)CC(=O)CC1C2 (single isomer, unassigned; (+)) [listing 1 of 2 here] | 0.12 | – | – | – | – | – | – | – |
| CN1CCC2(c3cccc(O)c3)CCCC1C2 (stereo in doubt; (-)-1) [listing 2 of 2 here] | – | – | – | 20.8 nM | 819 | > 1000 | 639 nM | – |
| CN1CCC2(c3cccc(O)c3)Cc3[nH]c4c(ccc5ccccc54)c3C1C2 (stereo not drawn) | 0.35 | – | – | 366 nM | > 1000 | 1050 | – | – |
| CC(C)C[C@@H](NC(=O)[C@H](Cc1ccccc1)NC(=O)CNC(=O)[C@@H](C)NC(=O)[C@@H](N)Cc1ccc(O)cc1)C(=O)O [DADLE] | – | – | – | – | – | – | 28.8 nM | 1.71 |
| Oc1cccc(C23CCN(CCc4ccccc4)C(Cc4[nH]c5ccccc5c42)C3)c1 (single isomer, unassigned; (+)) [listing 2 of 2 here] | – | – | – | 89.2 nM | > 1000 | > 1000 | – | – |
| CN1CCC2(c3cccc(O)c3)CC1C[C@@H](NC(=O)Cc1ccccc1)C2 (stereo partly drawn) | 0.52 | – | – | 119 nM | 2220 | 227 | – | – |
| Oc1cccc(C23CCN(Cc4ccccc4)C(Cc4[nH]c5ccccc5c42)C3)c1 (stereo not drawn) | 2.76 | – | – | 508 nM | 90 | 184 | – | – |
| Oc1cccc(C23CCN(CCc4ccccc4)C(Cc4[nH]c5ccccc5c42)C3)c1 (single isomer, unassigned; (-)) [listing 2 of 2 here] | – | – | – | 25 nM | > 1000 | 6.2 | – | – |
| CN1CCC2(c3cccc(O)c3)CC(=O)CC1C2 (single isomer, unassigned; (-)) [listing 2 of 2 here] | 0.12 | – | – | – | – | – | – | – |
| C=CCN1CCC2(c3cccc(O)c3)CC1Cc1[nH]c3ccccc3c12 (stereo not drawn) | 2.58 | – | – | 361 nM | 2160 | 140 | – | – |
| CCCCCN1CCC2(c3cccc(O)c3)CC1Cc1[nH]c3ccccc3c12 (stereo not drawn) | 3.41 | – | – | 23.5 nM | 993 | 6.9 | – | – |
| CN1CCC2(c3cccc(O)c3)CC(=O)CC1C2 (single isomer, unassigned; (+)) [listing 2 of 2 here] | – | – | – | 137 nM | 5070 | 1140 | – | – |
| CN1CCC2(c3cccc(O)c3)CC(=O)CC1C2 (stereo in doubt; 13) [listing 2 of 2 here] | – | – | – | 21.2 nM | 2030 | 720 | – | – |
| CN1CCC2(c3cccc(O)c3)CC1C[C@@H](NC(=O)c1ccccc1)C2 (stereo partly drawn) | – | – | – | – | 5560 | 487 | – | – |
| CN1CCC2(c3cccc(O)c3)CC1Cc1[nH]c3ccccc3c12 (single isomer, unassigned; (-)) [listing 2 of 2 here] | 2.54 | – | – | – | – | – | – | – |
